This is a sample that favours compounds with a hit; in the whole collection about 2.3% have one here.
TRPC4 PAM: allosterically enhances the mouse TRPC4 cation channel. HEK293 TRPC4beta/mu-opioid, DAMGO EC20, Fluo-4 Ca2+ flux; hits give high values. B-score at 10 µM. 310,000 compounds, 0.42% hits. AID 2227;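 active = B-score of calcium response area above 5 SD of library B-scores, with initial fluorescence ratio within 5 SD of library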
TRPC4 block: TRPC4 (mouse) channel inhibition | 300,000 compounds, 0.39% hits | B-score at 10 µM | Q9QUQ5 | HEK293 TRPC4beta/mu-opioid, DAMGO-evoked Fluo4 calcium flux; hits give low values;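 active = B-score over 3 SD under the library average, no early fluorescence shift, positive overall ratio signal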
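Assay system – HEK293 line stably carrying TRPC4beta and mu-opioid receptor · Doses – single dose · Detection – Fluo4 calcium-dye fluorescence, kinetic read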
TRPC6 act: mouse TRPC6 channel activation. Q61143. HEK293-TRPC6 membrane potential dye fluorescence; hits give high values. B-score at 10 µM. 310,000 compounds, 0.13% hits. AID 2550;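 active = B-score of the integrated fluorescence ratio above library mean plus 3 SD, and starting fluorescence ratio within library mean plus 5 SD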;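 note: higher score means more depolarization so channel activation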
TRPC6 inh: blocks the mouse TRPC6 cation channel; Q61143; HEK293-TRPC6, membrane potential dye, ACh-evoked depolarization; hits give low values; B-score at 10 µM; 310,000 compounds, 1.1% hits; AID 2553;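 active = B-score under library mean minus 3 SD, initial fluorescence not abnormally high, positive integrated signal ratio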;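 note: B-score derived from integrated fluorescence ratio over the kinetic read; more negative B-score means stronger inhibition of depolarization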
TRPC4 agonist: activators of mouse TRPC4 channel; Q9QUQ5; B-score at 10 µM; HEK293 TRPC4beta/mu-opioid, Fluo4 calcium fluorescence; hits give high values; 310,000 compounds, 0.49% hits;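 active = B-score above 5 SD of library B-scores, and initial fluorescence ratio not above library mean plus 5 SD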;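 note: positive B-score marks a calcium rise read as TRPC4 activation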
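Material: HEK293 stable line with TRPC4beta plus mu-opioid receptor; technique: Fluo4 calcium-sensitive dye fluorescence, kinetic, 1 Hz baseline; timing: Fluo4 dye loading 45 min at room temperature, 110 s recording; controls: assay buffer as low control, maximal DAMGO as high control; read-out: integrated baseline-normalised fluorescence ratio, converted to per-well B score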
Each line names hits and unclear results; the compound was inactive in the other large screens; ! = not confirmed by another sample.

CCN(CCNC(=O)C1CCN(Cc2nc(-c3ccc(Cl)cc3)oc2C)CC1)c1ccccc1	TRPC6 inh -6.6
CC(C)N1CCC(=NNC(=O)c2ccccc2[N+](=O)[O-])CC1	none
Cc1cc(Cn2ccnc2)c(C)c([N+](=O)[O-])c1Cn1ccnc1	none
O=C(Nc1ccc2c(c1)CCC2)c1cnc(Cl)c(Cl)c1	none
O=C(O)CCC1c2cc3c4cc2OC2Oc5cc6c(cc51)C(CCC(=O)O)c1cc5c7cc1OC(O6)c1cc6cc(c1)Oc1cc(cc(C(=O)O)c1)Oc1cc8cc(c1)C(Oc1cc(c(cc1C5CCC(=O)O)C3CCC(=O)O)OC(O4)c1cc(cc(c1)Oc1cc(cc(C(=O)O)c1)O8)Oc1cc(cc(C(=O)O)c1)Oc1cc(cc2c1)Oc1cc(cc(C(=O)O)c1)O6)O7 (stereo unspecified)	TRPC6 act 186, TRPC4 agonist 43
O=C(N/N=C/c1ccsc1)c1ccc2ccccc2n1	TRPC4 PAM 17
COc1ccc(CCNC(=O)C2CCCN(S(=O)(=O)c3cc(C)ccc3OC)C2)cc1OC (stereo unspecified)	none
CCN(CC(=O)Nc1ccc(NC(C)=O)cc1)C(=O)Cc1ccc(Cl)c(Cl)c1	none
COc1cc(NC(=O)c2cc(CC(C)C)on2)c(OC)cc1Cl	TRPC4 PAM 10
CC(=O)c1c(C)nn(CC(=O)NC2CCCN(Cc3ccc(CC(C)C)cc3)C2)c1C (stereo unspecified)	TRPC4 agonist 111
c1ccc(Cc2c[nH]c3ccccc23)cc1	TRPC4 block -5
COC(=O)c1ccc(CN2CCCC(C(=O)Nc3ccc(-c4ccn[nH]4)cc3)C2)cc1 (stereo unspecified)	TRPC4 agonist 50
CCCCc1cc(=O)oc2cc(C)cc(OCC(=O)N3C[C@H]4C[C@@H](C3)c3cccc(=O)n3C4)c12	none
NC(=O)c1ccc(Oc2ccc3c(c2)CCC3)c([N+](=O)[O-])c1	TRPC4 PAM 24
CC1CC(C)CN(CCCNC(=O)c2ccc3c(SCC(=O)O)c4c(nc3c2)CCC4)C1 (stereo unspecified)	TRPC4 agonist 76
Cc1csc(CNC(=O)c2ccc(OC3CCN(CCc4ccccc4)CC3)cc2)n1	none
Cc1cc2nc(N3CCN(C(=O)c4cccs4)CC3)sc2cc1C	none
O=C(Nc1ccccc1Oc1cccnc1)C1CCCN(Cc2cccc(Cl)c2)C1 (stereo unspecified)	TRPC4 block -6
CSc1nc(O)c(N=Nc2ccc(F)cc2F)c(=O)[nH]1	none
O=C(N/N=C/c1ccc2c(c1)OCO2)c1ccc2ccccc2n1	none
COc1ccc(C(C)C)cc1S(=O)(=O)NC1CCCC1	none
CN(Cc1cccc(Cl)c1)C(=O)C1CCN(C(=O)Nc2ccccc2)CC1	none
Cc1cc(NC(=O)C(C)SCC(=O)OCc2ccc([N+](=O)[O-])cc2)no1 (stereo unspecified)	none
Cc1cc(OCCN2CCCC2)ccc1[N+](=O)[O-]	TRPC4 PAM 30
O=C(CCN1CCCCC1=O)NC1CCCN(Cc2ccc(Cl)cc2)C1 (stereo unspecified)	TRPC4 PAM 14
CCn1c(SCC(=O)Nc2cc(Cl)ccc2OC)nnc1C1CC1	none
COc1ccc(C(CCNCc2ccc(OC(C)C)cc2)C(C)C)cc1 (stereo unspecified)	none
O=C(COc1ccc(Br)cc1Cl)c1ccc[nH]1	TRPC4 block -6
CN(C)S(=O)(=O)c1ccc(C(=O)NCCSc2ccccc2)cc1	none
COc1cccc(C(C(=O)NC(C)(C)C)N(C(=O)CCC(=O)Nc2cc(C)on2)c2ccc3c(c2)OCCO3)c1OC (stereo unspecified)	none
CCc1cc(C(=O)NCCN(C)C)cs1	TRPC4 agonist 78
CC(=O)Nc1ccc(NC(=O)CCC(=O)Oc2ccc(C)cc2)cc1	none
CC(C)Cc1ccc(CN2CCCC(NC(=O)CCN3CCCCC3=O)C2)cc1 (stereo unspecified)	none
Nc1ccc(-c2nc3c(ccc4ccccc43)[nH]2)cc1	TRPC6 inh -9.51
O=C(c1ccco1)N1CCCC(c2nc3c(nnn3Cc3ccc(Cl)cc3Cl)c(=O)[nH]2)C1 (stereo unspecified)	none
CCc1cc(OCCN(C)C)ccc1Cl	TRPC4 PAM 26, TRPC4 agonist 100
CCN1CCN(c2nc(N)c([N+](=O)[O-])c(Nc3ccc(C)c(C)c3)n2)CC1	TRPC4 PAM 29
CCOC(=O)c1c(N)sc(-c2ccccc2)c1C	none
CCN(CC)c1cccc(OC(=O)c2cccnc2Cl)c1	none
C=CCn1c(SCC(=O)OC)nc2sc3c(c2c1=O)CCN(C)C3	TRPC6 inh -5.7
Clc1ccc(CN2C3=NCCCN3c3ccccc32)cc1Cl	TRPC4 block -6
O=C(CC(Cc1ccccc1)C(=O)O)Nc1cccc(C(F)(F)F)c1 (stereo unspecified)	none
CN(C)CCNC(=O)c1sc2cccc(F)c2c1Cl	TRPC4 PAM 11
Cc1ccc2cc(C=O)c(N3CCOCC3)nc2c1C	none
CCc1nn(C(C)C(=O)NCc2cccc(OC)c2)c(=O)c2cc3occc3n12 (stereo unspecified)	none
CC(C)(C)c1ccc(NC(=O)C2CCCN(c3cnccn3)C2)cc1 (stereo unspecified)	none
N#Cc1ccc(C(=O)CN2CCN(c3ccccc3)CC2)cc1	none
COc1cc(/C=C(\C#N)c2nc3c(s2)CCCC3)ccc1O	TRPC6 act 93.2, TRPC4 agonist 91
CCC(C)N(C(=O)Cn1nnc2ccccc21)C(C(=O)Nc1ccc(F)cc1)c1cccc(OC)c1 (stereo unspecified)	TRPC6 act 13.6
Cc1ccc(Nc2c(-c3ccccc3)nc3cnccn23)cc1	none
O=C(COC(=O)Cn1cnc2ccccc2c1=O)Nc1ccc(Cl)cc1	none
CC(C)c1c(O)nc(SCCN(C)C)[nH]c1=O	TRPC4 PAM 35
CNCCCOc1ccc(C)cc1Br	TRPC4 PAM 14
CN(C)C(CNC(=O)CCS(=O)(=O)c1ccccc1)c1ccccc1 (stereo unspecified)	TRPC4 agonist 96
CCCc1c(O)nc(SCCN(CCC)CCC)[nH]c1=O	TRPC4 PAM 19, TRPC4 agonist 49
O=C(N=C1SCC(=O)N1c1ccccc1Cl)c1ccccc1	none
CS(=O)(=O)c1ccc(Cl)c(NC(=O)c2cc(S(=O)(=O)N3CCOCC3)ccc2N2CCCC2)c1	none
Cc1ccc(NC(=O)CCSc2nnc(C)o2)cc1	none

From PubChem
